# Test results reported in ChEMBL document CHEMBL1649119, “Daptomycin pharmacokinetics in adult oncology patients with neutropenic fever” (Antimicrob Agents Chemother, 2009).
# What was measured:
# [1] = Plasma concentration in morbidly obese adult human at 4 mg/kg, iv administered as single dose 30 mins infusion measured after 24 hrs; format: ADME, organism-based; parameters: dose 4 mg/kg, route intravenous
# [2] = Plasma concentration in moderately obese adult human at 4 mg/kg, iv administered as single dose 30 mins infusion measured after 24 hrs; format: ADME, organism-based; parameters: dose 4 mg/kg, route intravenous
# [3] = Cmax in adult human with hepatic impairment at 6 mg/kg, iv administered as single dose 30 mins infusion; format: ADME, organism-based; parameters: dose 6 mg/kg, route intravenous; conditions: in vivo
# [4] = Cmax in cancer patient with neutropenic fever at 6 mg/kg, iv administered as 30 mins infusion every 24 hrs; format: ADME, organism-based; parameters: dose 6 mg/kg, route intravenous; conditions: human, in vivo
# Method in brief: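 First 6 mg/kg dose given over 30 min IV (q24h) to 29 neutropenic febrile adult cancer patients. Serial plasma was taken predose, at end of infusion, and at 0.5–24 h. Total concentration was measured by validated HPLC (limit of detection 1 μg/ml). Cmax is the observed peak value, reported as mean ± SD and range.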
# [5] = Clearance in cancer patient with neutropenic fever at 6 mg/kg, iv administered as 30 mins infusion every 24 hrs; format: ADME, organism-based; parameters: dose 6 mg/kg, route intravenous; conditions: human, in vivo
# Method in brief: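 29 adult oncology patients with neutropenic fever received 6 mg/kg (total body weight) as a 30-min IV infusion every 24 h. Plasma was sampled predose, at the end of infusion, and at 0.5, 1, 2, 4, 8, 12 and 24 h. Total drug was measured by validated HPLC (linear 1–100 μg/ml). Noncompartmental clearance = dose/AUC0-∞, with AUC from trapezoids plus last concentration/λz. Mean ± SD.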
# Homo sapiens [6] = assay: Half life in cancer patient with neutropenic fever at 6 mg/kg, iv administered as 30 mins infusion every 24 hrs; format: ADME, organism-based; parameters: dose 6 mg/kg, route intravenous; conditions: in vivo
# Method in brief: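 Patients with neutropenic fever; 6 mg/kg by total body weight, 30-min IV infusion q24h. Plasma drawn predose, end of infusion, and 0.5, 1, 2, 4, 8, 12, 24 h after infusion start; total drug by validated HPLC (linear 1–100 μg/ml). Noncompartmental analysis; λz from terminal-phase regression, t1/2 = 0.693/λz.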
# [7] = Plasma protein binding in human after 8 hrs; format: ADME, cell-free; conditions: read-out: PPB (converted)
# Method in brief: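 Neutropenic-fever oncology patients received 6 mg/kg IV daptomycin; serum was drawn 0.5, 2 and 8 h after the end of infusion. Free drug was obtained by ultrafiltration (30,000-MW cutoff) and quantified by HPLC against a saline-matrix curve of 0.25–100 μg/ml, with total plasma drug also measured. Percent bound was (total − free)/total × 100; results are given as mean ± SD.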
# [8] = Apparent volume of distribution during terminal phase in healthy human subjects at 10 mg/kg, iv administered as 30 mins infusion every 24 hrs measured on day 4; format: ADME, organism-based; parameters: dose 10 mg/kg, route intravenous; conditions: in vivo
# [9] = Apparent volume of distribution during terminal phase in healthy human at 8 mg/kg, iv administered as 30 mins infusion every 24 hrs measured on day 14; format: ADME, organism-based; parameters: dose 8 mg/kg, route intravenous; conditions: in vivo
# [10] = Apparent volume of distribution during terminal phase in healthy human at 8 mg/kg, iv administered as 30 mins infusion every 24 hrs measured on day 1; format: ADME, organism-based; parameters: dose 8 mg/kg, route intravenous; conditions: in vivo
# [11] = Cmax in healthy human at 8 mg/kg, iv administered as 30 mins infusion every 24 hrs measured on day 1; format: ADME, organism-based; parameters: dose 8 mg/kg, route intravenous; conditions: in vivo
# [12] = Cmax in healthy human at 4 mg/kg, iv administered as 30 mins infusion every 24 hrs measured on day 1; format: ADME, organism-based; parameters: dose 4 mg/kg, route intravenous; conditions: in vivo
# [13] = Renal clearance in adult human subjects at 6 mg/kg, iv administered as single dose 30 mins infusion; format: ADME, organism-based, Kidney; parameters: dose 6 mg/kg, route intravenous; conditions: in vivo, read-out: CL_renal (converted)
# [14] = Renal clearance in young healthy human at 4 mg/kg, iv administered as single dose 30 mins infusion; format: ADME, organism-based, Kidney; parameters: dose 4 mg/kg, route intravenous; conditions: in vivo, read-out: CL_renal (converted)
# [15] = Half life in young healthy human at 4 mg/kg, iv administered as single dose 30 mins infusion; format: ADME, organism-based; parameters: dose 4 mg/kg, route intravenous; conditions: in vivo
# [16] = Half life in healthy human at 4 mg/kg, iv administered as single dose 30 mins infusion; format: ADME, organism-based; parameters: dose 4 mg/kg, route intravenous; conditions: in vivo
# [17] = AUC (0 to infinity) in nonobese adult human at 4 mg/kg, iv administered as single dose 30 mins infusion; format: ADME, organism-based; parameters: time infinity, dose 4 mg/kg, route intravenous; conditions: plasma
# [18] = AUC (0 to infinity) in young healthy human at 4 mg/kg, iv administered as single dose 30 mins infusion; format: ADME, organism-based; parameters: dose 4 mg/kg, route intravenous, time infinity; conditions: plasma
# [19] = AUC (0 to infinity) in healthy human subjects at 10 mg/kg, iv administered as 30 mins infusion every 24 hrs measured on day 14; format: ADME, organism-based; parameters: time infinity, dose 10 mg/kg, route intravenous; conditions: plasma
# [20] = AUC (0 to infinity) in healthy human subjects at 10 mg/kg, iv administered as 30 mins infusion every 24 hrs measured on day 4; format: ADME, organism-based; parameters: time infinity, dose 10 mg/kg, route intravenous; conditions: plasma
# [21] = AUC (0 to infinity) in healthy human subjects at 12 mg/kg, iv administered as 30 mins infusion every 24 hrs measured on day 1; format: ADME, organism-based; parameters: time infinity, dose 12 mg/kg, route intravenous; conditions: plasma
# [22] = AUC (0 to infinity) in healthy human at 6 mg/kg, iv administered as 30 mins infusion every 24 hrs measured on day 7; format: ADME, organism-based; parameters: time infinity, dose 6 mg/kg, route intravenous; conditions: plasma
# [23] = AUC (0 to infinity) in healthy human at 4 mg/kg, iv administered as 30 mins infusion every 24 hrs measured on day 7; format: ADME, organism-based; parameters: time infinity, dose 4 mg/kg, route intravenous; conditions: plasma
# [24] = AUC (0 to infinity) in healthy human at 6 mg/kg, iv administered as 30 mins infusion every 24 hrs measured on day 1; format: ADME, organism-based; parameters: time infinity, dose 6 mg/kg, route intravenous; conditions: plasma
# [25] = Cmax in healthy human subjects at 12 mg/kg, iv administered as 30 mins infusion every 24 hrs measured on day 4; format: ADME, organism-based; parameters: dose 12 mg/kg, route intravenous; conditions: in vivo
# [26] = Cmax in healthy human subjects at 10 mg/kg, iv administered as 30 mins infusion every 24 hrs measured on day 1; format: ADME, organism-based; parameters: dose 10 mg/kg, route intravenous; conditions: in vivo
# [27] = Volume of distribution at steady state in morbidly obese human at 4 mg/kg, iv administered as single dose 30 mins infusion; format: ADME, organism-based; parameters: dose 4 mg/kg, route intravenous; conditions: in vivo, read-out: Vdss
# [28] = Volume of distribution at steady state in nonobese human at 4 mg/kg, iv administered as single dose 30 mins infusion; format: ADME, organism-based; parameters: dose 4 mg/kg, route intravenous; conditions: in vivo, read-out: Vdss
# [29] = Volume of distribution at steady state in nonobese adult human at 4 mg/kg, iv administered as single dose 30 mins infusion; format: ADME, organism-based; parameters: dose 4 mg/kg, route intravenous; conditions: in vivo, read-out: Vdss
# [30] = Clearance in adult human with hepatic impairment at 6 mg/kg, iv administered as single dose 30 mins infusion; format: ADME, organism-based, Liver; parameters: dose 6 mg/kg, route intravenous; conditions: in vivo
# [31] = Half life in nonobese human at 4 mg/kg, iv administered as single dose 30 mins infusion; format: ADME, organism-based; parameters: dose 4 mg/kg, route intravenous; conditions: in vivo
# [32] = Half life in morbidly obese adult human at 4 mg/kg, iv administered as single dose 30 mins infusion; format: ADME, organism-based; parameters: dose 4 mg/kg, route intravenous; conditions: in vivo
# Homo sapiens [33] = assay: Unbound clearance in healthy human at 6 mg/kg, iv administered as 30 mins infusion every 24 hrs measured on day 1; format: ADME, organism-based; parameters: dose 6 mg/kg, route intravenous; conditions: in vivo
# [34] = Clearance in healthy human subjects at 10 mg/kg, iv administered as 30 mins infusion every 24 hrs measured on day 4; format: ADME, organism-based; parameters: dose 10 mg/kg, route intravenous; conditions: in vivo
# [35] = Clearance in healthy human at 6 mg/kg, iv administered as 30 mins infusion every 24 hrs measured on day 7; format: ADME, organism-based; parameters: dose 6 mg/kg, route intravenous; conditions: in vivo
# [36] = Clearance in healthy human at 8 mg/kg, iv administered as 30 mins infusion every 24 hrs measured on day 1; format: ADME, organism-based; parameters: dose 8 mg/kg, route intravenous; conditions: in vivo
# [37] = Half life in healthy human subjects at 10 mg/kg, iv administered as 30 mins infusion every 24 hrs measured on day 1; format: ADME, organism-based; parameters: dose 10 mg/kg, route intravenous; conditions: in vivo
# [38] = Half life in healthy human at 8 mg/kg, iv administered as 30 mins infusion every 24 hrs measured on day 7; format: ADME, organism-based; parameters: dose 8 mg/kg, route intravenous; conditions: in vivo
smiles,measurement,setting,value
CCCCCCCCCC(=O)N[C@@H](Cc1c[nH]c2ccccc12)C(=O)N[C@H](CC(N)=O)C(=O)N[C@@H](CC(=O)O)C(=O)N[C@@H]1C(=O)NCC(=O)N[C@@H](CCCN)C(=O)N[C@@H](CC(=O)O)C(=O)N[C@H](C)C(=O)N[C@@H](CC(=O)O)C(=O)NCC(=O)N[C@H](CO)C(=O)N[C@@H]([C@H](C)CC(=O)O)C(=O)N[C@@H](CC(=O)c2ccccc2N)C(=O)O[C@@H]1C,concentration at 24 h,[1],5.88 µg/mL
same,concentration at 24 h,[2],3.44 µg/mL
same,Cmax,[3],114 µg/mL
same,Cmax,[4],48.9 µg/mL
same,clearance,[5],0.259 mL/min/kg
same,t1/2,Homo sapiens [6],8.75 h
same,fraction unbound at 8 h,[7],0.068
same,Vd,[8],0.0983 L/kg
same,Vd,[9],0.095 L/kg
same,Vd,[10],0.099 L/kg
same,Cmax,[11],116 µg/mL
same,Cmax,[12],54.6 µg/mL
same,CL renal at 0.5 h,[13],0.0453 mL/min/kg
same,CL renal at 0.5 h,[14],0.12 mL/min/kg
same,half-life,[15],6.79 h
same,half-life,[16],7.74 h
same,AUC(0-inf),[17],322 µg·h/mL
same,AUC(0-inf),[18],301 µg·h/mL
same,AUC(0-inf),[19],1080 µg·h/mL
same,AUC(0-inf),[20],1040 µg·h/mL
same,AUC(0-inf),[21],1270 µg·h/mL
same,AUC(0-inf),[22],747 µg·h/mL
same,AUC(0-inf),[23],494 µg·h/mL
same,AUC(0-inf),[24],705 µg·h/mL
same,Cmax,[25],184 µg/mL
same,Cmax,[26],130 µg/mL
same,Vd,[27],0.09 L/kg
same,Vd,[28],0.11 L/kg
same,Vd,[29],0.13 L/kg
same,clearance,[30],0.118 mL/min/kg
same,half-life,[31],8.04 h
same,half-life,[32],8.12 h
same,CL,Homo sapiens [33],0.992 mL/min/kg
same,clearance,[34],0.147 mL/min/kg
same,clearance,[35],0.135 mL/min/kg
same,clearance,[36],0.12 mL/min/kg
same,half-life,[37],8.4 h
same,half-life,[38],9 h
